For 8 compounds, Inhibition and inhibition in vivo results are on record in ChEMBL document CHEMBL1131010, “Inhibition of human neutrophil elastase. 4. Design, synthesis, X-ray crystallographic analysis, and structure-activity relationships for a series of P2-modified, orally active peptidyl pentafluoroethyl ketones” (J Med Chem, 1998).

What all share (type): functional, Cricetulus griseus
For experiment [1], the system named is Cricetinae gen. sp. Put plainly: In vivo HNE inhibitory activity of lung hemorrhage in 6-8 hamsters. On the set-up: concentration or dose not given beside the values. In outline:
(§1)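 Hamsters dosed orally at 1, 1.5, 2 or 4 h before intratracheal instillation of HNE (25 µg). Animals were killed 1 h after HNE and lungs lavaged with saline. BAL hemoglobin was read spectrophotometrically at 536-546 nm. % inhibition of hemorrhage is relative to vehicle-treated animals, given as mean ± SEM of 6-8 hamsters, with p < 0.05 as significance.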

Experiment [2] concerns Cricetinae gen. sp. The experiment is described as follows: In vivo percent inhibition of lung hemorrhage in 6-8 hamsters after administration of 25 mg/kg 1 hr before intratracheal instillation of HNE (25 ug). In outline: as §1
Experiment [3] deals with Cricetinae gen. sp. The experiment is described as follows: In vivo percent inhibition of lung hemorrhage in 6-8 hamsters administration of 25 mg/kg 1 hour before intratracheal instillation of HNE (25 ug). In outline:
as §1

Experiment [4] concerns Cricetinae gen. sp. The experiment is described as follows: In vivo percent inhibition of lung hemorrhage in 6-8 hamsters administration of 25 mg/kg 2 hours before intratracheal instillation of HNE (25 ug). Summed up:
as §1

For experiment [5], the system named is Cricetinae gen. sp. The experiment is described as follows: In vivo percent inhibition of lung hemorrhage in 6-8 hamsters administration of 25 mg/kg 4 hr before intratracheal instillation of HNE (25 ug). In outline:
as §1

For experiment [6], the system named is Cricetinae gen. sp. Put plainly: In vivo percent inhibition of lung hemorrhage in 6-8 hamsters administration of 25 mg/kg 2 hr before intratracheal instillation of HNE (25 ug). Summed up: as §1
Experiment [7] has as its system Cricetinae gen. sp. Put plainly: In vivo percent inhibition of lung hemorrhage in 6-8 hamsters administration of 25 mg/kg 1 hr before intratracheal instillation of HNE (25 ug). Summed up:
as §1

`CC(C)C(NC(=O)C1CC(O)CN1C(=O)[C@@H](NC(=O)c1ccc(C(=O)N2CCOCC2)cc1)C(C)C)C(=O)C(F)(F)C(F)(F)F` (stereo not given in full) displayed an Inhibition with Cricetinae gen. sp. [1] of 0%.

In the experiment with Cricetinae gen. sp. [1], `CC(C)C(NC(=O)[C@@H]1CCCN1C(=O)[C@@H](NC(=O)c1ccc(C(=O)N2CCOCC2)cc1)C(C)C)C(=O)C(F)(F)C(F)(F)F` (stereo not given in full) gave an Inhibition of 74%.

`CC(C)C(NC(=O)[C@H]1CCN1C(=O)[C@@H](NC(=O)c1ccc(C(=O)N2CCOCC2)cc1)C(C)C)C(=O)C(F)(F)C(F)(F)F` (stereo not given in full) had an inhibition in vivo at 25 mg/kg in the experiment with Cricetinae gen. sp. [2] of 57%. In the experiment with Cricetinae gen. sp. [1], this compound displayed an Inhibition of 79%.

Compound `CC(C)C(NC(=O)[C@H]1CC(OCc2ccccc2)CN1C(=O)[C@@H](NC(=O)c1ccc(C(=O)N2CCOCC2)cc1)C(C)C)C(=O)C(F)(F)C(F)(F)F` (stereo not given in full) came in with an Inhibition with Cricetinae gen. sp. [1] of 7%.

Consider `CC(C)C(NC(=O)[C@@H]1CCCN1C(=O)[C@@H](NC(=O)c1ccc(C(=O)N2CCOCC2)cc1)C(C)C)C(=O)C(F)(F)C(F)(F)C(F)(F)F` (stereo not given in full), for which the inhibition in vivo at 25 mg/kg in the experiment with Cricetinae gen. sp. [3] is 30%; in the experiment on Cricetinae gen. sp. [4], 25%. This compound also registered an Inhibition with Cricetinae gen. sp. [1] of 47%.

Turning to `CC(C)C(NC(=O)[C@@H]1CSCN1C(=O)[C@@H](NC(=O)c1ccc(C(=O)N2CCOCC2)cc1)C(C)C)C(=O)C(F)(F)C(F)(F)F` (stereo not given in full), in the experiment with Cricetinae gen. sp. [1], the Inhibition came to 0%.

As to `CC(=O)OC1CC(C(=O)NC(C(=O)C(F)(F)C(F)(F)F)C(C)C)N(C(=O)[C@@H](NC(=O)c2ccc(C(=O)N3CCOCC3)cc2)C(C)C)C1` (stereo not given in full), in the experiment on Cricetinae gen. sp. [1], the Inhibition stood at 0%. For the same compound, the inhibition in vivo at 25 mg/kg in the experiment on Cricetinae gen. sp. [5] and with Cricetinae gen. sp. [6] was 0% each time.

Consider `CC(C)C(NC(=O)C1CCCCN1C(=O)[C@@H](NC(=O)c1ccc(C(=O)N2CCOCC2)cc1)C(C)C)C(=O)C(F)(F)C(F)(F)F` (stereo not given in full), for which the inhibition in vivo at 25 mg/kg was 43% with Cricetinae gen. sp. [7] and 39% with Cricetinae gen. sp. [6]. The Inhibition in the experiment with Cricetinae gen. sp. [1] is reported as 54%.
